Consider 18 molecules from ChEMBL document CHEMBL1138205, “Novel heterobivalent tacrine derivatives as cholinesterase inhibitors with notable selectivity toward butyrylcholinesterase” (J Med Chem, 2006).

Structures are written as SMILES. Active and inactive are the calls of the source. The rule behind the calls is not given here.

For assay [1], the target named is Cholinesterases; ACHE & BCHE (Homo sapiens) (UniProt P06276+P22303). Put plainly: Selectivity for human BChE over human AChE. Summed up: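 Ratio of IC50 for recombinant human AChE to IC50 for human plasma BChE. Both were measured by DTNB absorbance at 412 nm, pH 7.3, after 15 min enzyme–inhibitor preincubation at 25 °C. Acetyl- or butyrylthiocholine served as substrate. Each IC50 in duplicate from ≥4 inhibitor concentrations.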

The target in assay [2] is Acetylcholinesterase (Electrophorus electricus, UniProt O42275). Kind of assay: (§1) Inhibition of Electrophorus electricus AChE.
In another assay the target is Cholinesterase (Homo sapiens, UniProt P06276). Kind of assay: Inhibition of human plasma BChE. The format is cell-free. Summed up:
(§2)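 Ellman-type spectrophotometric assay at 412 nm in 100 mM sodium phosphate, 100 mM NaCl, pH 7.3, with DTNB. Enzymes: E. electricus AChE (soluble G4), recombinant T. californica AChE (Pichia pastoris, G4), recombinant human AChE (HEK 293, G2/G4), human plasma BChE (G4). Enzyme (~3 U/mL stock) and inhibitor preincubated 15 min at 25 °C. Acetylthiocholine (AChE) or butyrylthiocholine (BChE) then started the reaction. IC50 in duplicate from ≥4 inhibitor concentrations.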

The target in assay [3] is Acetylcholinesterase (Torpedo californica, UniProt P04058). Put plainly: Inhibition of Torpedo californica AChE. More on the design: species or system Tetronarce californica. Summed up: as §2
In assay [4] the target is T1, Acetylcholinesterase (Homo sapiens, UniProt P22303). Put plainly: Inhibition of human AChE. The procedure, abridged:
as §2

Assay [5] has as its target Acetylcholinesterase (Electrophorus electricus) (UniProt O42275). The assay is described as §1.
Assay [6] shares this target. Put plainly: Inhibition of Electrophorus electricus AChE at 100 uM.
Assay [7] addresses T1, Acetylcholinesterase. Put plainly: Inhibition of human AChE at 100 uM.

Chain of Cholinesterase (P06276 whole entry): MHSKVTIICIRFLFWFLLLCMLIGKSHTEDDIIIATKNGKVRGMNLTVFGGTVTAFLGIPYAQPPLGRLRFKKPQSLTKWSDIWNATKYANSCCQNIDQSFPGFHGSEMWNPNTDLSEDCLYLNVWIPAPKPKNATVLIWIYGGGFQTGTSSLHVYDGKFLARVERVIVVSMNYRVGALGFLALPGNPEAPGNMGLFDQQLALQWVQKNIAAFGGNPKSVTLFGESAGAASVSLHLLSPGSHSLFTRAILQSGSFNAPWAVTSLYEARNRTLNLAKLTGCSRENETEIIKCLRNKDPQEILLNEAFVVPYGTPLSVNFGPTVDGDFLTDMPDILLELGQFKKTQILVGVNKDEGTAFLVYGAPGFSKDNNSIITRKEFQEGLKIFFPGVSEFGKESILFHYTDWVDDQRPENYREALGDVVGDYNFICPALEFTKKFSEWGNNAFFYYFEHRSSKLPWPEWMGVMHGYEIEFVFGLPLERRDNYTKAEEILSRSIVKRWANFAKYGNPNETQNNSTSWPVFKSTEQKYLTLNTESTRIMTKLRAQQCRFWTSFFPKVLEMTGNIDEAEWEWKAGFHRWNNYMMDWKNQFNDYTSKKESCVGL
Chain of Cholinesterases; ACHE & BCHE (Homo sapiens) (P06276 whole entry, looked up): as the sequence (P06276 whole entry) above
Chain of Cholinesterases; ACHE & BCHE (Homo sapiens) (P22303 whole entry, looked up): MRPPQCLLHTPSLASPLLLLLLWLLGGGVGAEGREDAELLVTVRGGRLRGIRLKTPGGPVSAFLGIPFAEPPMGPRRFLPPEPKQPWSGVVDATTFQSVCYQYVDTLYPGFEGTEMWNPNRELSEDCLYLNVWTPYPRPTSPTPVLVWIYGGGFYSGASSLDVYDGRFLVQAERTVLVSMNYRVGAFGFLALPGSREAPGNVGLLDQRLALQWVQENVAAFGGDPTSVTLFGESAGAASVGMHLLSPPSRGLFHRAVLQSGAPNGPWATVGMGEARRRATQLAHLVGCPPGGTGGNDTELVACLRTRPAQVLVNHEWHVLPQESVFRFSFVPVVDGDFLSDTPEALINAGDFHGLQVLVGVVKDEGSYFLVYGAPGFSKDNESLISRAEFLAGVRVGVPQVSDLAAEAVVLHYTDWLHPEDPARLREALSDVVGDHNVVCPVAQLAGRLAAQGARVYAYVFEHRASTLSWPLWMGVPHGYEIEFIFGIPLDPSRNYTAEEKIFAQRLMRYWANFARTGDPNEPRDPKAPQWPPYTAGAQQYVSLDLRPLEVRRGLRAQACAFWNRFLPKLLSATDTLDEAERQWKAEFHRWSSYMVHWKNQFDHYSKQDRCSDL
Chain of Acetylcholinesterase (Torpedo californica, UniProt P04058) (P04058 whole entry): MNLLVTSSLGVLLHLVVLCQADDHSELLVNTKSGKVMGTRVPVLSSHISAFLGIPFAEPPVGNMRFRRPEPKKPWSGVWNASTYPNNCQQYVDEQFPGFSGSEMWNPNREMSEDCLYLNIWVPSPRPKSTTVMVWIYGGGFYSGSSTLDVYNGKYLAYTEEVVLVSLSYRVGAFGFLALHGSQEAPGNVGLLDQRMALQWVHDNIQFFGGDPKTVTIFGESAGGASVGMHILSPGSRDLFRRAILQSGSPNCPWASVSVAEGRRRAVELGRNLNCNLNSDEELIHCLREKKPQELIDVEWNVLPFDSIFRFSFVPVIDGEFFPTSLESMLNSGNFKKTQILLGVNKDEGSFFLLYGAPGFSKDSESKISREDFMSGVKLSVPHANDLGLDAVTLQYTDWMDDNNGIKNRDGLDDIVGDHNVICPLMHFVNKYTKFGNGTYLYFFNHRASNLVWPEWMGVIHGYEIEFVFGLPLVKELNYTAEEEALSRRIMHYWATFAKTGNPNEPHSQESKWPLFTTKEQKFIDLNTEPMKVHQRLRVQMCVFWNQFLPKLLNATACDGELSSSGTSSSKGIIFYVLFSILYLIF
Chain of Acetylcholinesterase (Electrophorus electricus, UniProt O42275) (O42275 whole entry): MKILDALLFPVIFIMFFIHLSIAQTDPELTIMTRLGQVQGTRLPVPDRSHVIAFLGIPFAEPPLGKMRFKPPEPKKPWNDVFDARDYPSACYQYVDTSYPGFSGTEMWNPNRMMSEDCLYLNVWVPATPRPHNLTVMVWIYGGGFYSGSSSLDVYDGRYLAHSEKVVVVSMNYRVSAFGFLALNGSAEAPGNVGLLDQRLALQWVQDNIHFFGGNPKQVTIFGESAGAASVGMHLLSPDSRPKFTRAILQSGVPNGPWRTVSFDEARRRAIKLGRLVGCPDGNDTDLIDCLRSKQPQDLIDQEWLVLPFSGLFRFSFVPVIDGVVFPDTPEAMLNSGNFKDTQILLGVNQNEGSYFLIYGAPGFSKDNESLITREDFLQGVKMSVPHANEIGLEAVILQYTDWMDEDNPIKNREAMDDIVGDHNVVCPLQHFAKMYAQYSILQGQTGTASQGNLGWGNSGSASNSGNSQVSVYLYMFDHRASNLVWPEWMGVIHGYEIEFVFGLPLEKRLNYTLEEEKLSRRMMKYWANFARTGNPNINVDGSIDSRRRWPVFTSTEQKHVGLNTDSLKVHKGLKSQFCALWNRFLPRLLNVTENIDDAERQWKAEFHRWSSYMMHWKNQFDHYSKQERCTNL
T1 sequence (P22303 whole entry): as the sequence (P22303 whole entry, looked up) above
Chain of Acetylcholinesterase (Electrophorus electricus) (O42275 24-633 limits assumed): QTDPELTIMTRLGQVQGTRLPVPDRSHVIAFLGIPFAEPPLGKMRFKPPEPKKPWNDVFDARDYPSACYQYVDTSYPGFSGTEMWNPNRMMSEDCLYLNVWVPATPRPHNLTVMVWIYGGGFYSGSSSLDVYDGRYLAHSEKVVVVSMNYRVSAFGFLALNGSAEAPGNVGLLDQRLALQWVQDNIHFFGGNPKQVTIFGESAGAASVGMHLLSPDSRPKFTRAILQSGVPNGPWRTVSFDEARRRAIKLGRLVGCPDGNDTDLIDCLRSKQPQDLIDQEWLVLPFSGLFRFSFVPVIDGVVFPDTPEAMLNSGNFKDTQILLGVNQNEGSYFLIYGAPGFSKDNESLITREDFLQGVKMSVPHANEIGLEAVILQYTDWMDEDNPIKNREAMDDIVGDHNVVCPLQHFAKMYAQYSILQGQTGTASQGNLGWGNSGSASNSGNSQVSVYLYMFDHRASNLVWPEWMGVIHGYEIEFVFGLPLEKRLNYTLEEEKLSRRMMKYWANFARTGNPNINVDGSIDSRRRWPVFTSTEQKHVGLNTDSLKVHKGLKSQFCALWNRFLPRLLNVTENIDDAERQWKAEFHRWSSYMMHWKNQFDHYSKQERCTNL

In the case of `COc1cc(C(=O)NCC(=O)NNc2c3c(nc4ccccc24)CCCC3)cc(OC)c1OC`, the Ratio IC50 in assay [1] amounted to 1.87. Also, the IC50 against Acetylcholinesterase [2] was determined as 0.104 µM; on Cholinesterase, 0.0276 µM; against Acetylcholinesterase [3] it was 0.163 µM; on Acetylcholinesterase [4] it was 0.0516 µM.
In the case of `COc1cc(C(=O)NCCCCCCCC(=O)NN)cc(OC)c1OC`, the IC50 against Acetylcholinesterase [2] was 18 µM.
As to `COc1cc(CCC(=O)NCCC(=O)NNc2c3c(nc4ccccc24)CCCC3)cc(OC)c1OC`, the Ratio IC50 in assay [1] amounted to 22.4. In addition, the IC50 was found to be 0.102 µM on Acetylcholinesterase [2], 0.00603 µM at Cholinesterase, 0.0689 µM against Acetylcholinesterase [3] and 0.135 µM at Acetylcholinesterase [4].
For `COc1cc(CCC(=O)NCC(=O)NNc2c3c(nc4ccccc24)CCCC3)cc(OC)c1OC` the same measures were 1.7, 0.122 µM, 0.024 µM, 0.0401 µM and 0.0407 µM.
With `COc1cc(C(=O)NCCCCC(=O)NNc2c3c(nc4ccccc24)CCCC3)cc(OC)c1OC`, the Ratio IC50 in assay [1] is 10.1. In addition, the IC50 turned out to be 0.0202 µM at Acetylcholinesterase [2], 0.00168 µM against Cholinesterase, 0.0181 µM on Acetylcholinesterase [3] and 0.017 µM at Acetylcholinesterase [4].
For `COc1cc(C(=O)NCCCCCC(=O)NNc2c3c(nc4ccccc24)CCCC3)cc(OC)c1OC`, in assay [1], the Ratio IC50 was 18.8. Further, the IC50 on Acetylcholinesterase [2] turned out to be 0.0201 µM; against Cholinesterase, 0.000969 µM; on Acetylcholinesterase [3] it was 0.0557 µM; at Acetylcholinesterase [4], 0.0182 µM.
As for `COc1cc(C(=O)NCCCCCCCC(=O)NNc2c3c(nc4ccccc24)CCCC3)cc(OC)c1OC`, in assay [1], the Ratio IC50 amounted to 17.9. The same molecule gave an Activity in assay [5] of 3.23 nM. Further, the IC50 on Acetylcholinesterase [2] stood at 0.00325 µM; against Cholinesterase, 0.000293 µM; on Acetylcholinesterase [3], 0.0172 µM; on Acetylcholinesterase [4] it was 0.00524 µM.
As for `COc1cc(CCC(=O)NCCCCCC(=O)NNc2c3c(nc4ccccc24)CCCC3)cc(OC)c1OC`, the Ratio IC50 in assay [1] was 59.5. Further, the IC50 against Acetylcholinesterase [2] is 0.0202 µM; at Cholinesterase, 0.000141 µM; against Acetylcholinesterase [3], 0.0398 µM; on Acetylcholinesterase [4], 0.00839 µM.
In the case of `CCN(CC)C(C)C(=O)N1c2ccccc2Sc2ccccc21` (stereo not drawn), the Ratio IC50 in assay [1] stood at 12000. The outcome (in assay [6]; at Acetylcholinesterase [7]) was inactive. Moreover, the IC50 on Cholinesterase is 3.37 µM; against Acetylcholinesterase [3], 34.7 µM.
Regarding `CCOCC(=O)CCCCCCCNC(=O)c1cc(OC)c(OC)c(OC)c1`, the IC50 against Acetylcholinesterase [2] is greater than 250 µM.
Take `COc1cc(CCC(=O)NNc2c3c(nc4ccccc24)CCCC3)cc(OC)c1OC`: the Ratio IC50 in assay [1] was determined as 30.2. The IC50 was found to be 0.0121 µM against Cholinesterase, 0.0401 µM against Acetylcholinesterase [3] and 0.365 µM against Acetylcholinesterase [4].
In the case of `COc1cc(CCC(=O)NCCCCC(=O)NNc2c3c(nc4ccccc24)CCCC3)cc(OC)c1OC`, in assay [1], the Ratio IC50 turned out to be 424. Also, the IC50 against Acetylcholinesterase [2] came out at 0.0547 µM; against Cholinesterase, 0.000139 µM; against Acetylcholinesterase [3], 0.102 µM; against Acetylcholinesterase [4], 0.059 µM.
`COc1cc(C(=O)NNc2c3c(nc4ccccc24)CCCC3)cc(OC)c1OC`: the Ratio IC50 in assay [1] was found to be 227. For the same molecule, the IC50 amounted to 2.26 µM against Acetylcholinesterase [2], 0.0017 µM on Cholinesterase, 0.0211 µM against Acetylcholinesterase [3] and 0.386 µM on Acetylcholinesterase [4].
As for `COc1cc(CCC(=O)NCCCC(=O)NNc2c3c(nc4ccccc24)CCCC3)cc(OC)c1OC`, the Ratio IC50 in assay [1] stood at 319. The IC50 was 0.0521 µM at Acetylcholinesterase [2], 0.000226 µM on Cholinesterase, 0.158 µM at Acetylcholinesterase [3] and 0.0721 µM against Acetylcholinesterase [4].
In the case of `NNc1c2c(nc3ccccc13)CCCC2`, the IC50 on Acetylcholinesterase [2] turned out to be 13 µM.
Regarding `COc1cc(C(=O)NCCCC(=O)NNc2c3c(nc4ccccc24)CCCC3)cc(OC)c1OC`, the Ratio IC50 in assay [1] was 33.8. In addition, the IC50 was 0.0605 µM on Acetylcholinesterase [2], 0.00713 µM at Cholinesterase, 0.0263 µM at Acetylcholinesterase [3] and 0.241 µM against Acetylcholinesterase [4].
The corresponding values for `COc1cc(C(=O)NCCCCCCC(=O)NNc2c3c(nc4ccccc24)CCCC3)cc(OC)c1OC` are 10.8, 0.00976 µM, 0.000523 µM, 0.0252 µM and 0.00565 µM.
Take `COc1cc(C(=O)NCCC(=O)NNc2c3c(nc4ccccc24)CCCC3)cc(OC)c1OC`: the Ratio IC50 in assay [1] is 6.97. Also, the half-maximal inhibitory concentration (IC50) at Acetylcholinesterase [2] was found to be 0.1 µM; against Cholinesterase, 0.0128 µM; against Acetylcholinesterase [3], 0.0495 µM; against Acetylcholinesterase [4], 0.0892 µM.

The IC50 is the concentration at which inhibition is half-maximal.
